Test results from ChEMBL document CHEMBL1127813, “Pseudopeptide inhibitors of Ras farnesyl-protein transferase” (J Med Chem, 1994).
Activity calls are given as the source filed them. No cut-off for these calls is given here.

What was measured:
[1] = target: Protein farnesyltransferase (Bos taurus, UniProt P29702+P49355); experiment: Inhibitory activity against Ras Farnesyl Protein transferase from bovine brain
Procedure, shortened: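 FPTase purified from bovine brain (about 1 nM) incubated with [³H]FPP, recombinant Harvey-Ras and varying inhibitor concentrations. Protein was acid-precipitated and Ras-bound label counted by scintillation. IC50 is the concentration halving label incorporation relative to the no-inhibitor control, given as mean ± SEM with the number of determinations.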

[2] = target: T1, Geranylgeranyl transferase type I (Bos taurus, UniProt P29702+Q5EAD5); experiment: Inhibitory activity against bovine type-1 geranylgeranyl transferase.; assay type: protein-complex assay
[3] = target: T2, Protein farnesyltransferase (Mus musculus) (UniProt Q61239+Q8K2I1); experiment: Inhibition of v-ras posttranslational processing in NIH3T3 cells (No inhibition); assay type: cell-based
Procedure, shortened: (§1)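 NIH 3T3 cells expressing viral Ha-ras were metabolically labeled with [³⁵S]methionine while exposed to compound or solvent control. Cells were lysed after 24 h and Ras was immunoprecipitated to assess posttranslational processing. Scored as percent inhibition of processing; +++ means ≥90% inhibition. Lovastatin 15 μM was the reference.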

NIH3T3 [4] = experiment: The cytotoxic endpoint, the highest nontoxic concentration for cultured NIH3T3 cells; assay type: functional, cell-based; settings: Mus musculus
Procedure, shortened: (§2)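 NIH3T3 fibroblasts exposed to compound for 48 h; viability read by MTT staining. Endpoint is the highest concentration tolerated without toxicity. Top concentration tested was 100 μM for most compounds; one lactone was dosed up to 1 mM.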

[5] = target: T1, Geranylgeranyl transferase type I; experiment: In vitro inhibition of bovine type-1 geranylgeranyl transferase; assay type: protein-complex assay
[6] = The binding affinity against Ras protein
NIH3T3 [7] = experiment: Highest nontoxic concentration in NIH3T3 cells; assay type: functional, cell-based; settings: Mus musculus; procedure, shortened: as §2
[8] = target: T2, Protein farnesyltransferase (Mus musculus); experiment: Inhibition of v-ras posttranslational processing in NIH3T3 cells at 100 uM; assay type: cell-based; procedure, shortened: as §1
[9] = target: T2, Protein farnesyltransferase (Mus musculus); experiment: Inhibition of v-ras posttranslational processing in NIH3T3 cells at 15 uM; assay type: cell-based; procedure, shortened: as §1
[10] = target: T2, Protein farnesyltransferase (Mus musculus); experiment: Inhibition of v-ras posttranslational processing in NIH3T3 cells at 1 uM; assay type: cell-based; procedure, shortened: as §1
[11] = target: T2, Protein farnesyltransferase (Mus musculus); experiment: Inhibition of v-ras posttranslational processing in NIH3T3 cells at 5 uM (No inhibition); assay type: cell-based; procedure, shortened: as §1
[12] = target: T2, Protein farnesyltransferase (Mus musculus); experiment: Inhibition of v-ras posttranslational processing in NIH3T3 cells at 10 uM; assay type: cell-based; procedure, shortened: as §1

Structure (SMILES)	IC50 [1]	IC50 [2]	Concentration (NIH3T3 [4])	also measured
CC[C@H](C)[C@H](NC[C@@H](N)CS)C(=O)N[C@H](C(=O)N[C@@H](CCO)C(=O)O)[C@@H](C)CC	42 nM	8000 nM	> 100 µM	inhibition [3]: inactive
CC[C@H](C)[C@H](NC(=O)[C@@H](NC[C@@H](N)CS)C(C)C)C(=O)N[C@@H](CC(C)C)C(=O)O	550 nM			
CCC(C)[C@H](NCC(N)CS)C(=O)N[C@H](CN[C@@H](CCSC)C(=O)O)Cc1ccccc1 (stereo partly specified)	140 nM			IC50 [5]: 1100 nM
CC[C@H](C)[C@H](NC(=O)[C@@H](NC(=O)[C@@H](N)CS)C(C)C)C(=O)N[C@@H](CCSC)C(=O)O	165 nM	49000 nM		
CC[C@H](C)[C@H](NC(=O)[C@@H](NC(=O)[C@@H](N)CS)[C@@H](C)CC)C(=O)N[C@@H](CCO)C(=O)O	330 nM			
CC[C@H](C)[C@H](NCCCS)C(=O)N[C@@H](Cc1ccccc1)C(=O)N[C@@H](CCSC)C(=O)O	50 nM	> 10000 nM		
CCC(C)[C@H](NC[C@@H](NC(=O)[C@@H](N)CS)C(C)CC)C(=O)N[C@@H](CCO)C(=O)O (stereo partly specified)	150 nM			
CC[C@H](C)[C@H](NC[C@@H](NC[C@@H](N)CS)[C@@H](C)CC)C(=O)N[C@@H](CCO)C(=O)O	20 nM	45000 nM	> 100 µM	Ki [6]: 20 nM; inhibition [3]: inactive
CCCCCCCCCCOC(=O)[C@H](CCSC)NC(=O)[C@H](Cc1ccccc1)NC(=O)[C@@H](NCC(N)CS)C(C)CC (stereo partly specified)				Concentration (NIH3T3 [7]): 2 µM
CC[C@H](C)[C@H](NC(=O)[C@@H](NC[C@@H](N)CS)C(C)C)C(=O)N[C@@H](CCSC)C(=O)O	7 nM	28 nM		
CC[C@H](C)[C@H](NC[C@@H](N)CS)C(=O)N[C@@H](Cc1ccccc1)C(=O)N[C@@H](CCSC)C(=O)O	18 nM	310 nM	> 100 µM	inhibition [8]: 10%
CC[C@H](C)C(=O)O[C@H]1C[C@@H](C)C=C2C=C[C@H](C)[C@H](CC[C@@H]3C[C@@H](O)CC(=O)O3)[C@H]21				inhibition [9]: > 90%
CCC(C)[C@@H](CN[C@@H](Cc1ccccc1)C(=O)N[C@@H](CCSC)C(=O)O)NCCCS (stereo partly specified)	400 nM			IC50 [5]: > 10000 nM
CC[C@H](C)[C@H](NC(=O)[C@@H](N)CS)C(=O)N[C@@H](Cc1ccccc1)C(=O)N[C@@H](CCSC)C(=O)O	27 nM	300000 nM		
CC[C@@H](C)[C@H](NC[C@@H](NC[C@@H](N)CS)[C@H](C)CC)C(=O)N[C@H]1CCOC1=O			> 1000 µM	inhibition [8]: > 90%
CCC(C)[C@@H](CN[C@@H](Cc1ccccc1)C(=O)N[C@@H](CCSC)C(=O)OC)NCC(N)CS (stereo partly specified)			1 µM	inhibition [10]: 10%
CCC(C)[C@H](NCC(N)CS)C(=O)N[C@@H](Cc1ccccc1)C(=O)N[C@@H](CCSC)C(=O)OCc1ccccc1 (stereo partly specified)				Concentration (NIH3T3 [7]): 5 µM; inhibition [11]: inactive
CCC(C)[C@@H](CN[C@@H](Cc1ccccc1)C(=O)N[C@@H](CCSC)C(=O)O)NCC(N)CS (stereo partly specified)	4.8 nM		> 100 µM	inhibition [8]: 30%; IC50 [5]: 5750 nM
CCOC(=O)[C@H](CCSC)NC(=O)[C@H](Cc1ccccc1)NC(=O)[C@@H](NCC(N)CS)C(C)CC (stereo partly specified)			10 µM	inhibition [12]: 10%
CC[C@H](C)[C@H](NC(=O)[C@@H](NCCCS)C(C)C)C(=O)N[C@@H](CCSC)C(=O)O	29 nM	2200 nM		
CC[C@H](C)[C@H](NC[C@@H](N)CS)C(=O)N[C@H](C(=O)N[C@H]1CCOC1=O)[C@@H](C)CC			> 100 µM	inhibition [8]: 30%
